Results pooled from the literature.
Lines come from different studies, so protocols differ.
Cell line: MCF7
Observed: cell growth or viability

| SMILES | test | setting | endpoint | result |
| --- | --- | --- | --- | --- |
| COc1ccc(CNC[C@](O)(COCc2ccc(OC)cc2)[C@@H]2CC[C@@H](C)C[C@H]2OCc2ccc(OC)cc2)cc1 | MTT | 10 µM, 72 h | inhibition | 101% |
| O=C(Nc1ccccc1)Nc1ccc(Oc2nnc(-c3ccc(Cl)cc3)c3ccccc23)cc1 | MTT | 10 µM, 24 h | viability | 5.36% |
| COc1ccc(-c2cc(-c3ccc(C)cc3)nc3[nH]c(=O)[nH]c(=O)c23)cc1OC | MTT | 48 h | IC50 | 26.6 µM |
| CC(=O)Nc1ccc(Oc2nnc(-c3ccc(Cl)cc3)c3ccccc23)cc1 | MTT | 10 µM, 24 h | viability | 5.75% |
| CCOC(=O)c1nn(-c2cccc(Cl)c2)/c(=N/N=C(\C)c2ccc(NC(=O)c3ccccc3)cc2)s1 | MTT | 78 nM | viability | 87.7% |
| CC(=NNC(N)=S)c1ccc(Nc2nnc(-c3ccc(Cl)cc3)c3ccccc23)cc1 | MTT | 0.625 µM, 24 h | viability | 4.56% |
| COc1cccc2c1C(=O)c1c(O)c3c(c(O)c1C2=O)C[C@@](O)(C(=O)CO)C[C@@H]3O[C@H]1C[C@H](N)[C@H](O)[C@H](C)O1 | MTT | – | GI50 | 7.32 µM |
| Cc1ccc(-c2cc(-c3ccc(Cl)cc3)c3c(=O)[nH]c(=O)[nH]c3n2)cc1 | MTT | 48 h | IC50 | 9.67 µM |
| CC(=O)c1nn(-c2ccc(C)cc2)/c(=N/N=C(\C)c2ccc(NC(=O)c3ccccc3)cc2)s1 | MTT | 10 µM | viability | 6.47% |
| CC(=NNC(=O)c1ccc(N)cc1)c1ccc(Nc2nnc(-c3ccc(Cl)cc3)c3ccccc23)cc1 | MTT | 1.25 µM | cell death | 85.9% |
| C[C@@H]1CC[C@@H]([C@](C)(O)Cn2ccnc2)[C@H](OCc2ccccc2)C1 | MTT | 30 µM, 72 h | inhibition | 34.6% |
| CCOC(=O)c1nn(-c2cccc(Cl)c2)/c(=N/N=C(\C)c2ccc(NC(=O)c3ccc(Cl)cc3)cc2)s1 | MTT | 5 µM | viability | 3.67% |
| C[C@@H]1CC[C@@H]([C@@](C)(O)Cn2cnc3ccccc32)[C@H](OCc2ccccc2)C1 | MTT | 30 µM, 72 h | inhibition | 94.8% |
| CC(=O)c1nn(-c2ccccc2Cl)/c(=N/N=C(\C)c2ccc(NC(=O)c3ccccc3)cc2)s1 | MTT | 0.625 µM | viability | 6.6% |
| COc1ccccc1CNC[C@@](C)(O)[C@@H]1CC[C@@H](C)C[C@H]1OCc1ccccc1 | MTT | 30 µM, 72 h | inhibition | 98.1% |
| CC(=NNC(=O)c1ccccc1O)c1ccc(Nc2nnc(-c3ccc(Cl)cc3)c3ccccc23)cc1 | MTT | 0.312 µM, 24 h | viability | 99.3% |
| C[C@@H]1CC[C@@H]([C@@](O)(CNCc2cccc3ccccc23)COCc2ccccc2)[C@H](OCc2ccccc2)C1 | MTT | 10 µM, 72 h | inhibition | 82.9% |
| Cc1nc(NC(=O)N2CCC[C@H]2C(N)=O)sc1-c1ccnc(C(C)(C)C(F)(F)F)c1 | – | 5 days | EC50 | 0.177 µM |
| O=C(Nc1ccc(Oc2nnc(-c3ccc(Cl)cc3)c3ccccc23)cc1)c1cccc([N+](=O)[O-])c1 | MTT | 0.625 µM, 24 h | viability | 9.78% |
| COc1ccc(CNC[C@](O)(COCc2ccc(F)cc2)[C@@H]2CC[C@@H](C)C[C@H]2OCc2ccc(F)cc2)cc1 | MTT | 30 µM, 72 h | inhibition | 98.4% |
